For 29 compounds, inhibition and IC50 results are on record in ChEMBL document CHEMBL3396987, “Discovery and structure-activity relationship studies of N6-benzoyladenine derivatives as novel BRD4 inhibitors” (Bioorg Med Chem, 2015).

In general, inhibition refers to the relative decrease from the control value, in per cent. By IC50 is commonly meant the midpoint of a concentration-inhibition curve. Higher therefore signals lower potency.

Active and inactive are the calls of the source. The rule behind the calls is not given here.

The target in experiment [1] is T1, Bromodomain-containing protein 4 (Homo sapiens, UniProt O60885). The conditions noted are these: at 100 µM.
Experiment [2] deals with T1, Bromodomain-containing protein 4. Put plainly: Inhibition of BRD4 bromodomain-1 (unknown origin) by europium based LANCE TR-FRET assay.
For experiment [3] the target is unchanged. Put plainly: Inhibition of BRD4 bromodomain-1 (unknown origin) at 300 uM by europium based LANCE TR-FRET assay. A digest of the protocol: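 Run with a commercial BRD4 bromodomain 1 TR-FRET assay kit, read out as europium-based LANCE time-resolved fluorescence resonance energy transfer.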
For orientation: In TR-FRET formats the signal depends on donor and acceptor labels being close together.

For `O=C1CCC(N2C(=O)c3ccccc3C2=O)C(=O)N1` (stereo unspecified), in experiment [1], the inhibition entry was “inactive”.

For `c1ccc(CNc2ncnc3[nH]cnc23)cc1`, in experiment [1], the inhibition entry is “inactive”.

In turn, `CCCOc1ccccc1C(=O)Nc1ncnc2[nH]cnc12` had an IC50 in experiment [2] of 20 µM.

Consider `O=C(Nc1cccc2ncccc12)c1ccccc1`, for which the inhibition in experiment [3] was below 50%; in experiment [1], 16.4%.

In turn, `COc1cc(OC)c(C(=O)Nc2ncnc3[nH]cnc23)cc1OC` returned an IC50 in experiment [2] of 0.427 µM. In other words, the sub-micromolar range.

As for `Cn1cnc2c(NC(=O)c3ccccc3)ncnc21`, the inhibition was below 50% in experiment [3] and 3.7% in experiment [1].

`COc1ccccc1C(=O)Nc1ncnc2[nH]cnc12` gave an IC50 in experiment [2] of 16 µM.

Turning to `CSc1ccccc1C(=O)Nc1ncnc2[nH]cnc12`, the IC50 in experiment [2] was determined as 29.7 µM. Compared with the last compound, the IC50 is about 1.9-fold higher.

`O=C(Nc1ncnc2[nH]cnc12)c1cccc(Br)c1`: the inhibition in experiment [3] is below 50%; in experiment [1] it was 44.5%.

In experiment [2], `CN(C)c1ccccc1C(=O)Nc1ncnc2[nH]cnc12` displayed an IC50 of 5.6 µM.

`COc1ccc(C(=O)Nc2ncnc3[nH]cnc23)cc1OC`: in experiment [2], half-maximal inhibition (IC50) was put at 7.8 µM.

`Cc1ccccc1C(=O)Nc1ncnc2[nH]cnc12`: the inhibition was below 50% in experiment [3] and 40.4% in experiment [1].

For the compound `COc1cccc(C(=O)Nc2ncnc3[nH]cnc23)c1`, in experiment [2], the IC50 stood at 63 µM.

As to `Cc1n[nH]c(C)c1CN1C(=O)c2ccccc2C1=O`, the inhibition entry in experiment [1] was “inactive”.

Turning to `Cc1noc(C)c1N1C(=O)c2ccccc2C1=O`, the inhibition entry in experiment [1] is “inactive”.

Consider `COc1ccc(C(=O)Nc2ncnc3[nH]cnc23)c(OC)c1`, for which the inhibition is below 50% in experiment [3] and 40.8% in experiment [1].

As for `COc1cccc(OC)c1C(=O)Nc1ncnc2[nH]cnc12`, the inhibition is below 50% in experiment [3] and 11.5% in experiment [1].

`COc1ccc(OC)c(C(=O)Nc2ncnc3[nH]cnc23)c1`: the midpoint of inhibition in experiment [2], the IC50, lay at 7.2 µM. That is a single-digit micromolar value.

In the case of `O=C(Nc1ncnc2[nH]cnc12)c1ccc(Br)cc1`, the figures for the inhibition in experiment [3] and in experiment [1] were below 50% and 36.7%, respectively.

For `O=C(c1ccccc1)N(C(=O)c1ccccc1)c1ccncn1`, the inhibition in experiment [3] was below 50%; in experiment [1], 11%.

The compound `COc1ccc(C(=O)Nc2ncnc3[nH]cnc23)cc1` gave an IC50 in experiment [2] of 34.5 µM.

As to `O=C(Nc1ncnc2nc[nH]c12)c1ccccc1`, in experiment [2], the midpoint of inhibition, the IC50, lay at 34.2 µM.

Regarding `O=C(Nc1ccncn1)c1ccccc1`, the inhibition in experiment [3] was below 50%; in experiment [1], 5.8%.

`COc1cc(OC)cc(C(=O)Nc2ncnc3[nH]cnc23)c1` showed an IC50 in experiment [2] of 17.9 µM.

Take `O=C(Nc1ncnc2[nH]cnc12)c1ccccc1Br`: the figures for the inhibition in experiment [3] and in experiment [1] were below 50% and 39%, respectively.

In turn, `COc1cccc(C(=O)Nc2ncnc3[nH]cnc23)c1OC` returned an IC50 in experiment [2] of 78.6 µM.

For `C/C(=C\CNc1ncnc2[nH]cnc12)CO`, the inhibition result in experiment [1] is “inactive”.

On to `O=C(Nc1cccc2[nH]cnc12)c1ccccc1`, for which the inhibition was below 50% in experiment [3] and 4.8% in experiment [1].

Take `O=C(Nc1cccc2c1ncn2C(=O)c1ccccc1)c1ccccc1`: the inhibition in experiment [3] is below 50%; in experiment [1], 7.2%.
